Active and inactive are the calls of the source. The rule behind the calls is not given here. A value given as a limit tells only on which side of the number the result lay.

As a reminder, the CC50 is the concentration giving 50% cytotoxicity. A high value points to better tolerance by the cells. As usually defined, the EC50 is the midpoint of the concentration-response curve. A high value points to lower potency in that assay.

The test system of test [1] is Human immunodeficiency virus 1. In words: Antiviral activity against HIV1 3B in human MT2 cells by MTT assay. The test is classed as functional, organism-based. The note with it: for EC50: Human immunodeficiency virus 1, 3B. In a few lines: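 HIV-1 IIIB infection of human MT-2 T-cells; MTT colorimetric read-out of cell protection. Antiviral curves were run in triplicate at each concentration.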
On the technique in general: Tetrazolium dyes change colour on reduction, which living cells bring about.

The next test deals with MT2. In words: Cytotoxicity against human MT2 cells by MTT assay. Type of test: functional. A digest of the protocol:
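Human MT-2 cells, MTT colorimetric read-out. CC50 is the concentration giving 50% inhibition of MT-2 cell growth.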

Take `Clc1ccc(Nc2nnc(Cc3ccccc3)o2)cc1`: the outcome in test [1] was inactive. In the test with MT2, this molecule displayed a half-maximal cytotoxic concentration (CC50) of 31 µM.

For the molecule `Cc1ccnc2c1NC(=O)c1cccnc1N2C1CC1` [NEVIRAPINE], in the test with MT2, the cytotoxic concentration (CC50) was > 10 µM.

In the case of `FC(F)(F)c1cc(Nc2nnc(Cc3c(Cl)cccc3Cl)o2)ccc1Cl`, the result in test [1] was inactive. Moreover, the CC50 in the test with MT2 worked out at 9 µM.

In turn, `Cc1cc(Nc2nnc(Cc3c(Cl)cccc3Cl)o2)ccc1Cl` displayed an EC50 in test [1] of 1.3 µM. Besides, the CC50 with MT2 is > 100 µM.

`Clc1ccc(Nc2nnc(Cc3c(Cl)cccc3Cl)o2)cc1`: a half-maximal effect in test [1] (EC50) was put at 0.82 µM. For the same molecule, half-maximal cytotoxicity in the test on MT2 (CC50) was put at 20 µM.

Regarding `O=C1Nc2ccc(Cl)cc2C(C#CC2CC2)(C(F)(F)F)O1` (single isomer, unassigned) [EFAVIRENZ], the CC50 with MT2 came out at 3 µM.

Consider `Clc1ccc(Nc2nnc(Cc3c(Cl)cccc3Cl)o2)cc1Cl`, for which the response in test [1] was half-maximal at 0.31 µM (EC50). The half-maximal cytotoxic concentration (CC50) in the test on MT2 is > 100 µM.

For `COc1ccc(Cc2nnc(Nc3ccc(C)cc3)o2)cc1OC`, the result in test [1] was inactive. Also, in the test on MT2, the 50% cytotoxic concentration (CC50) was 61 µM.

As for `Clc1ccc(Nc2nnc(Cc3cccc(Cl)c3)o2)cc1`, in test [1], the concentration for a half-maximal effect (EC50) was > 10 µM. The molecule further had a cytotoxic concentration (CC50) in the test with MT2 of 32 µM.

Regarding `COc1cc(Nc2nnc(Cc3c(Cl)cccc3Cl)o2)c(Cl)cc1Cl`, the outcome in test [1] was inactive. In the test with MT2, this molecule returned a CC50 of 9 µM.

With `c1ccc(Cc2nnc(Nc3ccccc3)o2)cc1`, the result in test [1] was inactive. Moreover, the CC50 in the test with MT2 was > 100 µM.

As for `Cc1cn([C@H]2C=C[C@@H](CO)O2)c(=O)[nH]c1=O` [STAVUDINE], the concentration for a half-maximal effect (EC50) in test [1] was determined as 1.6 µM. The CC50 in the test with MT2 was > 100 µM.

As for `Clc1ccc(Cc2nnc(Nc3ccc(Cl)cc3)o2)cc1`, in test [1], the outcome was inactive. In the test on MT2, the CC50 was > 100 µM.

With `Cc1cc(C)cc(Cc2nnc(Nc3ccc(Cl)cc3)o2)c1`, in test [1], the outcome was inactive. Further, in the test on MT2, the CC50 was > 100 µM.

Values taken from ChEMBL document CHEMBL1137600, “From docking false-positive to active anti-HIV agent” (J Med Chem, 2007).
